According to ChEMBL document CHEMBL3745695, “Novel Hits in the Correction of ΔF508-Cystic Fibrosis Transmembrane Conductance Regulator (CFTR) Protein: Synthesis, Pharmacological, and ADME Evaluation of Tetrahydropyrido[4,3-d]pyrimidines for the Potential Treatment of Cystic Fibrosis” (J Med Chem, 2015):
≈ marks a conversion by molar mass, not a printed value. Calls of active or inactive are those of the source. The calls are words filed in the database; no cut-off is given here.

Experiments:
[1] = Solubility of the compound in 50 mM ammonium acetate buffer at 250 uM at pH 7.4 after 24 hrs by UPLC/UV/TOF-MS analysis; type: physicochemical; conditions: for solubility at 24 h, 250 µM: 50 mM ammonium acetate buffer, pH 7.4
Procedure, shortened: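 From 10 mM DMSO stock, 250 μM in 50 mM ammonium acetate pH 7.4 (2.5% DMSO final). Shaken 24 h at room temperature, filtered, diluted 1:2. UPLC/UV (254 nm) quantified against a 250 μM standard in acetonitrile/buffer.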

CYP3A4 = CYP3A4 (Homo sapiens, UniProt P08684); assay: Metabolic stability assessed as recombinant human CYP3A4-mediated drug degradation by measuring compound remaining incubated for 1 hr by MS analysis; type: ADME; conditions: read-out: Stability
CYP3A4, sequence (P08684 whole entry): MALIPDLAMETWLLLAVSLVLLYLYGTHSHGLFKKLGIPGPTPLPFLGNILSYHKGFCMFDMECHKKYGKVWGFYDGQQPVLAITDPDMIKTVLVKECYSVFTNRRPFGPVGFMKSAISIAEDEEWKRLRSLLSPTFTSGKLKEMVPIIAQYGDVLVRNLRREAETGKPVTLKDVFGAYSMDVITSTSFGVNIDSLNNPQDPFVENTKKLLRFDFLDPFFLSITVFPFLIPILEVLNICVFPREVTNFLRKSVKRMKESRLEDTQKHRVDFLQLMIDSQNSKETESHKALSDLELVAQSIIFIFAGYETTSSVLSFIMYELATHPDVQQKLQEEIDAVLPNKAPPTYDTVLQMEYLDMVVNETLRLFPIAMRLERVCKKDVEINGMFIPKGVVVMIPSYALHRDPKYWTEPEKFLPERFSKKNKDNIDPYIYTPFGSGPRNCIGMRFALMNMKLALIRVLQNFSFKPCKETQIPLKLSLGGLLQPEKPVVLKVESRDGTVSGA
Procedure, shortened: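 Recombinant hCYP3A4 at 20 pmol/mL, compound at 1 μM final with 0.25% organic solvent. 1 h at 37 °C with or without NADPH regenerating system, acetonitrile stop. Reported as % remaining by MS, NADPH sample versus the no-NADPH control.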

[2] = tested on: Cystic fibrosis transmembrane conductance regulator (Homo sapiens), P13569 [F508del]; assay: Corrector activity at human CFTR F508 deletion mutant expressed in FRT cells at 10 uM incubated for 25 mins with forskolin by YFP-based fluorescence analysis relative to control; type: cell-based
Cystic fibrosis transmembrane conductance regulator (Homo sapiens), P13569 [F508del], sequence (P13569 as listed by the source): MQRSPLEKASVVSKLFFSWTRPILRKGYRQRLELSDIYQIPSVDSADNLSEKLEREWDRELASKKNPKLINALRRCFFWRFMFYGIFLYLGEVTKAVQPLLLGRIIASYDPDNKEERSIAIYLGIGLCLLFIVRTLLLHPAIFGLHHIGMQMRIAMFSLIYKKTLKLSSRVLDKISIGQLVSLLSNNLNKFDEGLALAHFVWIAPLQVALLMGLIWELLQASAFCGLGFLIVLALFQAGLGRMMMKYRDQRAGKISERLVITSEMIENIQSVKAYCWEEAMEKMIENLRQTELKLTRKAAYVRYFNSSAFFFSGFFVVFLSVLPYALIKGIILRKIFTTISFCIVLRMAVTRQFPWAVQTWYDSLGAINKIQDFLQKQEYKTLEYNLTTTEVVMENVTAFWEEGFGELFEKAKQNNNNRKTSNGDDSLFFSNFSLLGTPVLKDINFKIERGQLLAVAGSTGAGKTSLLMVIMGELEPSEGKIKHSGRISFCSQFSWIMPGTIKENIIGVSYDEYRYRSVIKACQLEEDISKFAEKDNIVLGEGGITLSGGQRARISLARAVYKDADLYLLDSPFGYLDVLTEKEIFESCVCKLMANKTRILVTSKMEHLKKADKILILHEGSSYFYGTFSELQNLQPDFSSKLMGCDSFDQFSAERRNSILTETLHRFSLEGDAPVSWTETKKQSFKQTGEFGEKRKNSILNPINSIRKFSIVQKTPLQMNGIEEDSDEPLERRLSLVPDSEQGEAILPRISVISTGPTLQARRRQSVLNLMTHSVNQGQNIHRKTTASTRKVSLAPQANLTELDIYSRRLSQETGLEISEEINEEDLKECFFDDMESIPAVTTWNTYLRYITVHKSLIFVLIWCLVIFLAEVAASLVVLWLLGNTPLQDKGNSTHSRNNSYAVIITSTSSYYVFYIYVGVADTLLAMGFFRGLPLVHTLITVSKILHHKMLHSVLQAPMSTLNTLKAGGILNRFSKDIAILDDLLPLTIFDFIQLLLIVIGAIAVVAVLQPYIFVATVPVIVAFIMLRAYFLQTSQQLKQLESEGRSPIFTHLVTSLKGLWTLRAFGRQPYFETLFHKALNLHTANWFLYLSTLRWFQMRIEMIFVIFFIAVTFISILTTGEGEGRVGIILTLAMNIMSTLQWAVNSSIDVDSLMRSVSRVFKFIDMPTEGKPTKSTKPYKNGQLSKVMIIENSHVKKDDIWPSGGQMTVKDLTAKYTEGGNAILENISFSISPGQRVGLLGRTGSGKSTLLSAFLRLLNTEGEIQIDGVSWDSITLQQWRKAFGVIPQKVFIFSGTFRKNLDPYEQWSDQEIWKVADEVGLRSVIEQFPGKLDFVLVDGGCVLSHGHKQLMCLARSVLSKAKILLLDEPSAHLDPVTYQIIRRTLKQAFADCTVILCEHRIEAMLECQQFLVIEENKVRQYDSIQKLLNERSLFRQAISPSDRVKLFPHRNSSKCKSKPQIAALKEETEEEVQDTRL

[3] = tested on: Cystic fibrosis transmembrane conductance regulator (Homo sapiens), P13569 [F508del]; assay: (§1) Corrector activity at human CFTR F508 deletion mutant expressed in FRT cells incubated for 25 mins with forskolin by YFP-based fluorescence analysis relative to control; type: cell-based
Procedure, shortened: (§2)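 FRT cells co-expressing ΔF508-CFTR and YFP-H148Q/I152L, grown 18–24 h at 37 °C, then 18–24 h at 37 °C with test compound. Then 25 min in PBS with forskolin (20 μM) plus genistein (50 μM). Iodide injected (final 100 mM) with a 14-s read. Exponential fit of the final 11 s gave dF/dt. EC50/Emax from dose–response, normalized to DMSO (0%) and positive control (100%). Mean of 2–3 experiments.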

[4] = target: T1, Cystic fibrosis transmembrane conductance regulator (Homo sapiens, UniProt P13569, F508DEL); assay: as §1; type: cell-based; procedure, shortened: as §2
T1 sequence (P13569 as listed by the source): as above

[5] = target: Cystic fibrosis transmembrane conductance regulator (Homo sapiens) (UniProt P13569); assay: Activity at human wild type CFTR expressed in FRT cells at 10 uM incubated for 25 mins with forskolin by YFP-based fluorescence analysis; type: cell-based
Cystic fibrosis transmembrane conductance regulator (Homo sapiens), sequence (P13569 whole entry, looked up): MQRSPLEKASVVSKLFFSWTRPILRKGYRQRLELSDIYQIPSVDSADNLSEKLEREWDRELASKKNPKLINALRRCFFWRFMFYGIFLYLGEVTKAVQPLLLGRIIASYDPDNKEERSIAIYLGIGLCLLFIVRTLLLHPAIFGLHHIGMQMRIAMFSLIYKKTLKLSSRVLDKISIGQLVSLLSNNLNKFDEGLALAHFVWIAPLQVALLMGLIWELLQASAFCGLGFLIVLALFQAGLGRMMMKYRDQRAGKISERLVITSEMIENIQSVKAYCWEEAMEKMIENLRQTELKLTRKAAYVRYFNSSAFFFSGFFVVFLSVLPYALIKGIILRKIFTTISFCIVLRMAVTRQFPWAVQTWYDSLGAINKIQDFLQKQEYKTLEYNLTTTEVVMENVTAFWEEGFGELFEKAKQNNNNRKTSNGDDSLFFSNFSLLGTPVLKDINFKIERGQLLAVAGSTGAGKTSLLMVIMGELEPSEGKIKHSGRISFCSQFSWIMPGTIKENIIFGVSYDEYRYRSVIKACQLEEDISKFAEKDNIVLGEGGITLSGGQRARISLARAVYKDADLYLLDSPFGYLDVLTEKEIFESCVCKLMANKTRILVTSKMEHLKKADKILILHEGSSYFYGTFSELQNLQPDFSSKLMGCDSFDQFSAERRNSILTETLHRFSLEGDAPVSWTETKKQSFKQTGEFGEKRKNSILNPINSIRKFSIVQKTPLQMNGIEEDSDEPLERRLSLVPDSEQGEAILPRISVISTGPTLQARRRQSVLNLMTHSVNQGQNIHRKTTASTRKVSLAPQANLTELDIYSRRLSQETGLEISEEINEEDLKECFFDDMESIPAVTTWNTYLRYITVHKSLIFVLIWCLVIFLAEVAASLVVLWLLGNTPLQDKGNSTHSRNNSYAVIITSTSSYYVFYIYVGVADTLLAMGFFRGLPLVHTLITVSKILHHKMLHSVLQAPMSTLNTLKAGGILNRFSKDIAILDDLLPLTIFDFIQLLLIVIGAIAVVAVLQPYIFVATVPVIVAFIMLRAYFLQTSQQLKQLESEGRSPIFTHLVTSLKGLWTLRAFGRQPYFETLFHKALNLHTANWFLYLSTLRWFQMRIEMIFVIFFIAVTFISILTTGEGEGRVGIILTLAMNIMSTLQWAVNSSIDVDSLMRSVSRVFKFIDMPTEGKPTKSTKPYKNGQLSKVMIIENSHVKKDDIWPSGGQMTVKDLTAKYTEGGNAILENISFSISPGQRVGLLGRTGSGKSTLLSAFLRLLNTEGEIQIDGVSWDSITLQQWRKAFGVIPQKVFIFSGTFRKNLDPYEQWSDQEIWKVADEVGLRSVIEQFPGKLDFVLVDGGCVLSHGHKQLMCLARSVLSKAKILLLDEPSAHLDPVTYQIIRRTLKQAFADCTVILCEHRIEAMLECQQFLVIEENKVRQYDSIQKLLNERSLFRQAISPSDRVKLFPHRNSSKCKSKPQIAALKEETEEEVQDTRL
Procedure, shortened: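 FRT cells stably co-expressing human CFTR and halide-sensing YFP-H148Q/I152L, plated 50,000 cells/well. At assay, PBS wash, then 25 min in PBS with forskolin (20 μM). Iodide solution injected (final I⁻ 100 mM) during a 14-s fluorescence reading (ex 500, em 535 nm). The final 11 s were fitted exponentially to give initial slope dF/dt. Test compounds at 10 μM, normalized to DMSO (100%). Mean of 2 or 3 independent experiments.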

[6] = Permeability of compound at 10 uM after 4 hrs by PAMPA; type: ADME
Procedure, shortened: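 PAMPA with porcine brain lipid (2% w/v in dodecane). Compound 10 μM in HBSS/Hepes pH 7.4 in the donor well, 4 h at 37 °C and 80% humidity, warfarin membrane-integrity control. Donor and acceptor concentrations by UPLC-MS-TOF; effective permeability Pe calculated.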

[7] = tested on: Cystic fibrosis transmembrane conductance regulator (Homo sapiens), P13569 [F508del]; assay: (§3) Corrector activity at human CFTR F508 deletion mutant expressed in human A549 cells incubated for 25 mins by YFP-based fluorescence analysis; type: cell-based
Procedure, shortened: (§4)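 A549 cells stably co-expressing ΔF508-CFTR and YFP-H148Q/I152L, cultured in DMEM/F-12. Corrector treatment 18–24 h at 37 °C, then 25 min forskolin (20 μM) plus genistein (50 μM). Iodide injected (final 100 mM). Initial slope dF/dt taken from an exponential fit of the final 11 s. EC50/Emax from dose–response. Mean of 2–3 independent experiments.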

[8] = tested on: Cystic fibrosis transmembrane conductance regulator (Homo sapiens), P13569 [F508del]; assay: Corrector activity at human CFTR F508 deletion mutant expressed in FRT cells at 15 uM incubated for 25 mins with forskolin by YFP-based fluorescence analysis relative to control; type: cell-based
[9] = Apparent permeability from apical to basolateral side in MDCK cells at 10 uM incubated for 2 hrs by LC-MS analysis; type: ADME, cell-based, Canis lupus familiaris; conditions: dog
Procedure, shortened: (§5)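 MDCK monolayers on inserts seeded 5 days earlier, TEER >70 Ohm×cm². Compound 10 μM in HBSS-Hepes added to the donor side, in duplicate, each direction. 2 h at 37 °C with agitation, sampled at 0 and 120 min, LC-MS. Integrity checked with Lucifer Yellow. Papp calculated for each direction; efflux ratio is B→A over A→B.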

[10] = Efflux ratio of permeability from basolateral to apical over apical to basolateral side of MDCK cells at 10 uM incubated for 2 hrs by LC-MS analysis; type: ADME, cell-based, Canis lupus familiaris; conditions: dog; procedure, shortened: as §5
[11] = Stability in rat plasma assessed as compound remaining after 3 hrs by LC-MS/MS analysis; type: ADME, cell-free; conditions: read-out: Stability
Procedure, shortened: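 Compound at 10 μM in 100% fresh rat plasma at 37 °C, sampled to 3 h. Quenched with 3 volumes cold acetonitrile, centrifuged 3000 g for 15 min, supernatant diluted 1:10 in water, LC-MS/MS. Reported as % remaining.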

[12] = target: T1, Cystic fibrosis transmembrane conductance regulator; assay: as §3; type: cell-based; procedure, shortened: as §4

solubility at 24 h, 250 µM [1]	remaining at 1 h (CYP3A4)	Emax [2]	Emax [3]	EC50 [4]	solubility ([1]; buffer, pH 7.4, 24 h, 250 µM)	Emax [5]	permeability [6]	Emax [7]	Emax [8]	Papp A→B at 2 h, 10 µM [9]	efflux ratio at 2 h, 10 µM [10]	remaining at 3 h [11]	EC50 [12]	SMILES
1 µM (≈ 0.511 µg/mL)	13%	41.4%	92.9%	2200 nM	–	–	–	–	–	–	–	–	–	COc1ccc(S(=O)(=O)N2CCN(C(C)c3nc(OC4CCCCC4)c4ccccc4n3)CC2)cc1 (stereo unspecified)
–	55%	100%	114%	1100 nM	1 µM (≈ 0.457 µg/mL)	115%	–	–	–	–	–	–	–	COc1ccc(Cl)cc1Nc1nc(-c2sc(NC(=O)c3ccccc3)nc2C)cs1
250 µM (≈ 107 µg/mL)	71%	–	56.6%	1400 nM	–	103%	permeable	34.4%	74.6%	0.4 ×10⁻⁶ cm/s	52.3	85%	–	NC(=O)C1CCN(c2nc(-c3ccccn3)nc3c2CN(Cc2ccccc2)CC3)CC1
198 µM (≈ 94.4 µg/mL)	25%	–	65.6%	700 nM	–	–	permeable	61.7%	–	3.1 ×10⁻⁶ cm/s	12.1	93.2%	1900 nM	CC(=O)NC1CCN(c2nc(-c3ccccn3)nc3c2CN(Cc2ccc(Cl)cc2)CC3)CC1
180 µM (≈ 82.4 µg/mL)	100%	–	53.4%	3100 nM	–	–	permeable	inactive	–	1.8 ×10⁻⁶ cm/s	18.1	101%	–	CN1CCN(CCCNc2nc(-c3ccccn3)nc3c2CN(Cc2ccccc2)CC3)CC1
